Measurements pooled from the literature.
Read-out: cell growth or viability

Structure (SMILES) | cell line | method | time | IC50
O=C1c2cccc(O)c2C(=O)c2c(O)cc(CO)cc21 | HK-2 | MTT | 24 h | > 500 µM
O=C(NCCc1c[nH]c2ccccc12)C(=O)c1c[nH]c2ccc(Br)cc12 | C4-2 | MTT | – | > 100 µM
COc1ccc(CCN(C)CCc2ccc(OC)c(OC)c2)cc1OC | HN-6 | – | 72 h | > 20 µM
CCOc1ccc(C(=O)NN=C2C=C(C(C)(C)C)C(=O)C(C(C)(C)C)=C2)cc1 | human Fibroblast | resazurin | 24 h | > 100 µM
Nc1nc(Nc2ccccc2)nc2c1ncn2[C@@H]1O[C@H](CO)[C@@H](O)[C@H]1O | HN-6 | – | 72 h | > 20 µM
COC(=O)CN=c1scc(-c2ccccc2)n1-c1ccccc1[N+](=O)[O-] | Panc 02.03 | MTT | 72 h | > 100 µM
Cc1cc(O)c2c(c1)C(=O)c1cccc(O)c1C2=O | HK-2 | MTT | 24 h | > 500 µM
CS(=O)(=Nc1ccc(Br)cc1)c1c[nH]c2ccccc12 (centres unmarked) | C4-2 | MTT | 48 h | > 40 µM
O=C1NC(=NCc2cccs2)S/C1=C\c1ccc2ncccc2c1 | LOX IMVI | – | – | 4.4 µM
CC1(C)[C@@H](O)CC[C@]2(C)[C@H]3C(=O)C=C4[C@@H]5C[C@@](C)(C(=O)O)CC[C@]5(C)CC[C@@]4(C)[C@]3(C)CC[C@@H]12 | SGC-7901 | MTT | 48 h | 10.2 µM
CN1CCN(c2ccc3nc(-c4c(N)c5c(F)cccc5[nH]c4=O)[nH]c3c2)CC1 | RT-112 | MTT | 5 days | 0.2 µM
CC(C)(C=O)Cc1cc(C(C)(C)C)c(O)c(C(C)(C)C)c1 | HN-6 | – | 72 h | > 20 µM
CC1(C)CC[C@]2(C(=O)O)CC[C@]3(C)C(=CC[C@@H]4[C@@]5(C)CC[C@H](O)C(C)(C)[C@@H]5CC[C@]43C)[C@@H]2C1 | SGC-7901 | MTT | 48 h | 52.7 µM
COc1cc(O)c2c(c1)C(=O)c1cc(C)cc(O)c1C2=O | HK-2 | MTT | 24 h | > 500 µM
CCN1CCN(c2ccc(Nc3cc(N(C)C(=O)Nc4c(Cl)c(OC)cc(OC)c4Cl)ncn3)cc2)CC1 | KATO III | ATP luminescence | 96 h | 0.00222 µM
CCCCCCNC(=O)n1cc(F)c(=O)[nH]c1=O | C6 | MTT | 72 h | 7 µM
CC(C)=CCC[C@](C)(O)[C@H]1CC[C@]2(C)[C@@H]1[C@H](O)C[C@@H]1[C@@]3(C)CC[C@H](O[C@@H]4O[C@H](CO)[C@@H](O)[C@H](O)[C@H]4O[C@@H]4O[C@H](CO)[C@@H](O)[C@H](O)[C@H]4O)C(C)(C)[C@@H]3CC[C@]12C | BEAS-2B | MTT | 72 h | > 100 µM
COc1ccc(-c2nc(C(=O)Nc3nnc(-c4cc5ccccc5[nH]4)s3)cc3c2[nH]c2ccccc23)cc1 | BEAS-2B | MTT | 72 h | 71.2 µM
COc1cccc2c1C(=O)c1c(O)c3c(c(O)c1C2=O)C[C@@](O)(C(=O)CO)C[C@@H]3O[C@H]1C[C@H](N)[C@H](O)[C@H](C)O1 | KATO III | MTT | 48 h | 0.71 µg/mL

Structure (SMILES) | cell line | method | time | IC50
CCN1C(=O)N(c2c(F)c(OC)cc(OC)c2F)Cc2cnc3[nH]c(CN4CCOCC4)cc3c21 | RT-112 | ATP luminescence | 96 h | 0.00522 µM
N=C(N)c1ccc(N=Nc2c(O)ccc3cc(O)ccc23)cc1 | MDA-MB-468 | MTT | – | 20 µM
CCN(CC)CCNC(=O)COc1ccc(OC)cc1 | HN-6 | – | 72 h | > 20 µM
COc1cc(Nc2nccc(-c3cnn4nc(OC)ccc34)n2)cc(C(F)(F)F)c1 | A2058 | ATP luminescence | – | 0.19 µM
Nc1c2c(nc3ccccc13)CCCC2O (centres unmarked) | HN-6 | – | 72 h | > 20 µM
CC(C)C[C@H](NC(=O)[C@H](Cc1ccccc1)NC(=O)c1cnccn1)B(O)O | RERF-LC-Ad2 | ATP luminescence | – | 0.022 µM
O=C(CNC(=O)c1cccc2ccccc12)Nc1ccccc1Oc1ccc(O)cc1 | SK-N-DZ | – | – | 0.467 µM
Clc1ccc(N2CCN(Cc3c[nH]c4ncccc34)CC2)cc1 | HN-6 | – | 72 h | > 20 µM
O=C(CNC(=O)c1cccc2ccccc12)Nc1ccccc1Oc1cccc(O)c1 | SK-N-DZ | – | – | 0.539 µM
COc1ccc2c(C(=O)C(=O)NCCc3c[nH]c4ccccc34)c[nH]c2c1 | C4-2 | MTT | – | > 100 µM
COC(=O)CN=c1scc(-c2ccccc2)n1-c1ccccc1 | Panc 02.03 | MTT | 72 h | 81.5 µM
CN(C)CC[C@@H](c1ccc(Cl)cc1)c1ccccn1 | HN-6 | – | 72 h | > 20 µM
Cc1ccc(C(=O)Nc2ccc(Oc3cc4cnn(C)c4cc3-c3cn[nH]c3)c(F)c2)c(=O)n1-c1ccc(F)cc1 | KATO III | ATP luminescence | – | 0.354 µM
COc1ccc2c(c1OC)C(=O)O[C@@H]2[C@H]1c2c(cc3c(c2OC)OCO3)CCN1C | HN-6 | – | 72 h | 16.3 µM
O=C(NCCc1c[nH]c2ccccc12)C(=O)c1c[nH]c2ccc(F)cc12 | C4-2 | MTT | – | > 100 µM
COc1cc([C@@H]2c3cc4c(cc3[C@@H](O[C@@H]3O[C@@H]5CO[C@@H](C)O[C@H]5[C@H](O)[C@H]3O)[C@H]3COC(=O)[C@H]23)OCO4)cc(OC)c1O | BEAS-2B | – | – | 11.2 µM
CC(C)(C)C1=CC(=NNC(=O)C2CCCCC2)C=C(C(C)(C)C)C1=O | human Fibroblast | resazurin | 24 h | > 100 µM
C=C(C)C(=O)Nc1ccc(-c2c(-c3ccc(Oc4nccc(C)n4)c(F)c3)c3c(N)ncnc3n2C)cc1 | KATO III | ATP luminescence | 96 h | 0.00129 µM
Nc1ccc(Cl)c[n+]1[Pt-2]([Cl])([Cl])[n+]1cc(Cl)ccc1N | BEAS-2B | MTT | 24 h | 10.3 µM
